Laboratory results taken from ChEMBL document CHEMBL3853270, “Influence of Birch Bark Triterpenes on Keratinocytes and Fibroblasts from Diabetic and Nondiabetic Donors” (2016).
Activity calls are given as the source filed them. No cut-off for these calls is given here.

Tests used:
[1] = test system: Keratinocyte; experiment: Effect on antiinflammatory related gene expression in non-diabetic adult human primary keratinocytes assessed as NFKBIA mRNA levels at 1.96 uM after 6 hrs by qPCR analysis; format: functional
Procedure, shortened: (§1)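 Primary keratinocytes from nondiabetic young and adult and diabetic adult donors; 400 000 cells per sample, 6 h exposure at 1.96 or 9.81 μM. RNA extracted and read on a high-throughput qPCR chip. Results are fold change versus 0.1% DMSO solvent control from 5−7 independent experiments over two donors per group, SD, one-way ANOVA with Bonferroni post-test.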

[2] = test system: Keratinocyte; experiment: Effect on growth factor related gene expression in non-diabetic adult human primary keratinocytes assessed as VEGFA mRNA levels at 1.96 uM after 6 hrs by qPCR analysis; format: functional
Procedure, shortened: (§2)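 Primary human keratinocytes (nondiabetic young or adult, diabetic adult donors) were exposed to compound for 6 h, with 0.1% DMSO as solvent control. Total RNA came from 400 000 cells per sample and was assayed on a Fluidigm Biomark high-throughput qPCR chip. Results are fold change vs solvent control, from 2−4 independent experiments on two donors per group, with SD. Groups were compared by one-way ANOVA with Bonferroni post-test.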

[3] = test system: Keratinocyte; experiment: Effect on pro-inflammatory related gene expression in diabetic adult human primary keratinocytes assessed as IL1B mRNA levels at 1.96 uM after 6 hrs by qPCR analysis; format: functional
[4] = test system: Keratinocyte; experiment: Effect on chemokines related gene expression in diabetic adult human primary keratinocytes assessed as IL8 mRNA levels at 1.96 uM after 6 hrs by qPCR analysis; format: functional
[5] = test system: Keratinocyte; experiment: Effect on transcription factor related gene expression in diabetic adult human primary keratinocytes assessed as JUN mRNA levels at 1.96 uM after 6 hrs by qPCR analysis; format: functional
[6] = test system: Keratinocyte; experiment: Effect on AQP3 mRNA expression levels in diabetic adult human primary keratinocytes at 1.96 uM after 6 hrs by qPCR analysis; format: functional; procedure, shortened: as §1
[7] = test system: Keratinocyte; experiment: Effect on cellular connection related gene expression in non-diabetic young human primary keratinocytes assessed as GJB2 mRNA levels at 9.81 uM after 6 hrs by qPCR analysis; format: functional
[8] = test system: Keratinocyte; experiment: Effect on chemokines related gene expression in non-diabetic young human primary keratinocytes assessed as IL8 mRNA levels at 9.81 uM after 6 hrs by qPCR analysis; format: functional; procedure, shortened: as §2
[9] = test system: Keratinocyte; experiment: Effect on antioxidant related gene expression in non-diabetic young human primary keratinocytes assessed as SOD2 mRNA levels at 9.81 uM after 6 hrs by qPCR analysis; format: functional
[10] = test system: Keratinocyte; experiment: Effect on growth factor related gene expression in non-diabetic young human primary keratinocytes assessed as GDF15 mRNA levels at 9.81 uM after 6 hrs by qPCR analysis; format: functional; procedure, shortened: as §2
[11] = test system: Keratinocyte; experiment: Effect on pro-inflammatory related gene expression in non-diabetic adult human primary keratinocytes assessed as TNF mRNA levels at 9.81 uM after 6 hrs by qPCR analysis; format: functional
[12] = test system: Keratinocyte; experiment: Effect on AQP3 mRNA expression levels in diabetic adult human primary keratinocytes at 9.81 uM after 6 hrs by qPCR analysis; format: functional; procedure, shortened: as §1
[13] = test system: Fibroblast; experiment: Effect on pro-inflammatory related gene expression in non-diabetic young human primary fibroblasts assessed as IL1B mRNA levels at 1.96 uM after 6 hrs by qPCR analysis; format: functional
[14] = test system: Fibroblast; experiment: Effect on growth factor related gene expression in non-diabetic young human primary fibroblasts assessed as VEGFA mRNA levels at 1.96 uM after 6 hrs by qPCR analysis; format: functional
Procedure, shortened: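 Primary human dermal fibroblasts (young or adult nondiabetic, adult diabetic donor) were treated for 6 h against a 0.1% DMSO solvent control. RNA from 320 000 cells per sample was measured by Fluidigm Biomark high-throughput qPCR. Values are fold change relative to solvent control, from four independent experiments, with SD. One-way ANOVA with Bonferroni post-test was applied.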

[15] = test system: Fibroblast; experiment: Effect on transcription factor related gene expression in non-diabetic adult human primary fibroblasts assessed as JUN mRNA levels at 1.96 uM after 6 hrs by qPCR analysis; format: functional
[16] = test system: Fibroblast; experiment: Effect on chemokines related gene expression in diabetic adult human primary fibroblasts assessed as IL8 mRNA levels at 1.96 uM after 6 hrs by qPCR analysis; format: functional
[17] = test system: Fibroblast; experiment: Effect on pro-inflammatory related gene expression in non-diabetic adult human primary fibroblasts assessed as PTGS2 mRNA levels at 9.81 uM after 6 hrs by qPCR analysis; format: functional
[18] = test system: Fibroblast; experiment: Effect on antiinflammatory related gene expression in non-diabetic adult human primary fibroblasts assessed as NFKBIA mRNA levels at 9.81 uM after 6 hrs by qPCR analysis; format: functional
Procedure, shortened: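 Primary dermal fibroblasts from one nondiabetic young, one nondiabetic adult and one diabetic adult donor; 320 000 cells per sample, 6 h at 1.96 or 9.81 μM. RNA measured on a high-throughput qPCR chip. Fold change versus 0.1% DMSO control, four independent experiments, SD, one-way ANOVA with Bonferroni post-test.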

[19] = test system: Fibroblast; experiment: Effect on transcription factor related gene expression in non-diabetic adult human primary fibroblasts assessed as JUN mRNA levels at 9.81 uM after 6 hrs by qPCR analysis; format: functional
[20] = test system: Fibroblast; experiment: Effect on pro-inflammatory related gene expression in diabetic adult human primary fibroblasts assessed as PTGS2 mRNA levels at 9.81 uM after 6 hrs by qPCR analysis; format: functional
[21] = test system: Fibroblast; experiment: Effect on antioxidant related gene expression in non-diabetic adult human primary fibroblasts assessed as NFE2L2 mRNA levels at 1.96 uM after 6 hrs by qPCR analysis; format: functional
[22] = test system: Fibroblast; experiment: Effect on adhesion molecules related gene expression in non-diabetic adult human primary fibroblasts assessed as VCAM1 mRNA levels at 9.81 uM after 6 hrs by qPCR analysis; format: functional
Procedure, shortened: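 Dermal fibroblasts from nondiabetic adult and diabetic adult donors, exposed for 6 h at 1.96 or 9.81 μM. ICAM-1 and VCAM-1 mRNA measured by standard qRT-PCR, n = 3. Fold change versus 0.1% DMSO control, SD, one-way ANOVA with Bonferroni post-test.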

[23] = Effect on wound healing activity in non-diabetic adult human primary keratinocytes assessed as upregulation of TNFalpha protein levels at 1.96 uM after 24 hrs by bead-based suspension array analysis; format: functional; details: Keratinocyte
[24] = Upregulation of wound healing activity related MCP1 protein levels in non-diabetic adult human primary keratinocytes at 1.96 uM after 24 hrs by bead-based suspension array analysis; format: functional; details: Keratinocyte
[25] = Effect on wound healing activity in non-diabetic adult human primary fibroblasts assessed as upregulation of soluble TNFR1 protein levels at 1.96 uM after 24 hrs by bead-based suspension array analysis; format: functional; details: Fibroblast
[26] = Effect on wound healing activity in non-diabetic adult human primary fibroblasts assessed as upregulation of soluble ICAM1 protein levels at 1.96 uM after 24 hrs by bead-based suspension array analysis; format: functional; details: Fibroblast
[27] = target: Transforming protein RhoA (Homo sapiens) (UniProt P61586); experiment: Activation of RhoA in human diabetic primary keratinocytes at 10 nM after 3 hrs by immunoblot method
Chain of Transforming protein RhoA (Homo sapiens) (P61586 whole entry): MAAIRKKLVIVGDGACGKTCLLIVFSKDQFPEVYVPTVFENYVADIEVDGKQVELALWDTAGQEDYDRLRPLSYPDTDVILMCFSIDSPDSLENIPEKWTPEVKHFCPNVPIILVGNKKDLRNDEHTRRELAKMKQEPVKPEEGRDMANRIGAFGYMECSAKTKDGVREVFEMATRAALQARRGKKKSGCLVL
Procedure, shortened: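 Keratinocytes from a diabetic adult donor; incubation 3 h for RhoA, 20 min for Cdc42 and Rac1. Lysates made in glycerol/Tris pH 7.4/NaCl/NP-40/MgCl2/PMSF buffer, spun at 4 °C. Active GTP-bound form pulled down on glutathione-sepharose with GST-Rhotekin (RhoA) or GST-PAK (Cdc42, Rac1) for 1 h at 4 °C. Total and pulled-down protein read by immunoblot with ECL; n = 3.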

C=C(C)[C@@H]1CC[C@]2(CO)CC[C@]3(C)[C@H](CC[C@@H]4[C@@]5(C)CC[C@H](O)C(C)(C)[C@@H]5CC[C@]43C)[C@@H]12 [BETULIN]
fold change (FC) [1]: 1.4 | fold change (FC) [2]: 1.3 | fold change (FC) [3]: 0.8 | fold change (FC) [4]: 16.5 | fold change (FC) [5]: 1.2 | fold change (FC) [6]: 0.8 | fold change (FC) [7]: 0.8 | fold change (FC) [8]: 21.8 | fold change (FC) [9]: 1.4 | fold change (FC) [10]: 1.1 | fold change (FC) [11]: 6.1 | fold change (FC) [12]: 0.8 | fold change (FC) [13]: 3.3 | fold change (FC) [14]: 1.7 | fold change (FC) [15]: 1.9 | fold change (FC) [16]: 10.8 | fold change (FC) [17]: 179 | fold change (FC) [18]: 11 | fold change (FC) [19]: 3.1 | fold change (FC) [20]: 2.9 | fold change (FC) [21]: 1.3 | fold change (FC) [22]: 53.7 | Activity [23]: Active | Activity [24]: Active | Activity [25]: Active | Activity [26]: Active | Activity [27]: Active
